ChEMBL document CHEMBL3608276, “Phenolic Compounds from the Leaves and Twigs of Osteomeles schwerinae That Inhibit Rat Lens Aldose Reductase and Vessel Dilation in Zebrafish Larvae” (J Nat Prod, 2015)
pIC50: −log10 of the molar value.

Tests used:
[1] = molecular target: Aldo-keto reductase family 1 member B1 (Rattus norvegicus, UniProt P07943); experiment: Inhibition of Sprague-Dawley rat lense aldose reductase using DL-glyceraldehyde as substrate by spectrofluorometric analysis
Outline: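 Crude enzyme from lenses of 8-week-old Sprague–Dawley rats (100–150 g), homogenized in 135 mM Na,K-phosphate pH 7.0 with 0.5 mM PMSF and 10 mM 2-mercaptoethanol; 100000g supernatant used. Reaction in 135 mM phosphate pH 7.0, 100 mM Li2SO4, 0.03 mM NADPH, 1 mM DL-glyceraldehyde at 37 °C, NADPH-started, HCl-stopped. NADP converted with NaOH/imidazole at 60 °C 10 min; fluorescence ex 360/em 460 nm. IC50 from log-concentration regression of remaining activity; 100 μM cutoff.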

[2] = species: Danio rerio; experiment: Toxicity in zebrafish embryo up to 20 uM; type: organism-based; details: in vivo
[3] = species: Danio rerio; experiment: Reduction of high glucose-induced dilation of hyaloid-retinal vessel in flk:EGFP transgenic zebrafish embryo at 10 uM treated for day 3 to 6 postfertilization measured on day 6 by stereomicroscopic analysis relative to control; type: functional; set-up: scale not given: the % may be the effect or the level left
Outline: (§1)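 flk:EGFP embryos, five per well at 3 dpf in egg water with 130 mM glucose, exposed to compound 3–6 dpf. Fixed in 4% paraformaldehyde at 6 dpf, lenses with vessels isolated by 3% trypsin (0.2 M Tris-HCl pH 7.8) 80 min at 37 °C. Hyaloid vessel diameter near the optic disc measured three times per lens, 10 larvae per group, triplicate; mean ± SEM, ANOVA/Dunnett versus high-glucose group.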

[4] = species: Danio rerio; experiment: Reduction of high glucose-induced dilation of hyaloid-retinal vessels in flk:EGFP transgenic zebrafish embryo at 20 uM treated for day 3 to 6 postfertilization measured on day 6 by stereomicroscopic analysis relative to control; type: functional; set-up: scale not given: the % may be the effect or the level left; outline: as §1

pIC50 [1] | Compound | Activity [2] | Activity [3] [%] | Activity [4] [%]
5.25 | COc1cc(O[C@@H]2O[C@H](CO)[C@@H](O)[C@H](O)[C@H]2O)cc(-c2ccc(O)c(O)c2)c1 | Non-toxic |  | 
5.42 | COc1cc(OC)cc(-c2ccc(O)c(O[C@@H]3O[C@H](CO)[C@@H](O)[C@H](O)[C@H]3O)c2)c1 | Non-toxic |  | 

More lines, now with the values behind:

Compound | pIC50 [1] | Activity [2] | Activity [3] [%] | Activity [4] [%]
O=C(O)CC1(CC(=O)O)CCCC1 | 4.54 |  |  | 
COc1cc([C@H]2O[C@H](c3cc(OC)c(O)c(OC)c3)[C@@H](CO)[C@@H]2CO)cc(OC)c1O [HUAZHONGILEXIN] | < 4.00 |  |  | 
COc1cc([C@H]2O[C@H](c3cc(OC)c(O)c(OC)c3)[C@@H](CO[C@@H]3O[C@@H](C)[C@H](O)[C@@H](O)[C@H]3O)[C@@H]2CO)cc(OC)c1O | < 4.00 |  |  | 
COc1cc(O)cc(-c2ccc(O)c(O)c2)c1 | 4.86 | Non-toxic | 95 | 99
